Rows were chosen to be rich in hits. Some 3.1% of all compounds tested hit in one or more screens of this group.
UHRF1 binding = blocks human UHRF1 binding to methylated DNA; actives 0.75% (n = 370,000); AID 687016; UHRF1 binding to methylated oligo, TR-FRET; inhibition, % at 4.4 µM; Q96T88; in the data active means inhibition above about 21%;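 further: UHRF1 SRA domain binding a hemimethylated CpG hairpin DNA probe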
CSN inh = CSN deneddylation inhibition; Q92905; Purified CSN, SCF-Nedd8-OG deneddylation, fluorescence polarization; inhibition, % at 12.5 µM; actives 0.38% (n = 360,000); AID 651999;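 active means pattern-corrected inhibition above about 35%, with an unprinted fluorescence ratio check between 0.5 and 1.5, limit read from the data, passing the limit was not always enough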
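Test system: purified human Csn5 enzyme expressed in HEK293T cells. Amount: 0.24 nM enzyme. Reagent: SCFSkp2-Nedd8OG substrate at 10 nM final. Schedule: 90 min incubation of compound, enzyme and substrate at room temperature. Detection: fluorescence polarization. Read-out: % inhibition of substrate cleavage by Csn5.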
ATG4B inh = inhibitors of human ATG4B cysteine protease; inhibition, % at 8.33 µM; actives 0.51% (n = 340,000); ATG4B cleavage of LC3-PLA2, NBD-HPC fluorescence, 1 h; in the data active means inhibition above about 40%
LEDGF integ inh = blocks HIV-1 LEDGF/p75-dependent DNA integration | TR-FRET IN-LEDGF/p75 DNA integration, Eu/Cy5 | inhibition, % at 3.7 µM | actives 0.64% (n = 370,000) | AID 743269;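 active means inhibition above the screen-wide mean plus 3 SD, cut at about 13% in these data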;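 further: signal is the Cy5 over europium emission ratio at 671 and 618 nm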
MBD2 DNA inh = inhibitors of human MBD2 binding to methylated oligonucleotide. AID 686964. inhibition, % at 4.4 µM. TR-FRET. Q9UBB5. actives 0.31% (n = 370,000); in the data active means inhibition above about 13%
Target sequence (Q9UBB5 whole entry, looked up): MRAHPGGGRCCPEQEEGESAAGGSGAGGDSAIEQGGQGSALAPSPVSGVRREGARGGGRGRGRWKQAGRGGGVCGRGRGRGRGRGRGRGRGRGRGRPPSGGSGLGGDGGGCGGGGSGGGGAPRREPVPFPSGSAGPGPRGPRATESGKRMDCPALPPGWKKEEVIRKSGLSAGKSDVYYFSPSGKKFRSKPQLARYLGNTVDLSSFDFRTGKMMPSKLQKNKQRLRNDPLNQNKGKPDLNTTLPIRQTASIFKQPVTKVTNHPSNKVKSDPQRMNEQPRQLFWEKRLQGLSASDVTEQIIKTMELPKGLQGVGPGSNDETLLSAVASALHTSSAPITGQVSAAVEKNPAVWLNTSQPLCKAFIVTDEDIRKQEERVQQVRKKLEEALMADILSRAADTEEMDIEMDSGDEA
rCAG binder = r(CAG) repeat RNA binding | TO-PRO-1 dye displacement fluorescence | inhibition, % at 3 µM | AID 651821 | actives 1.3% (n = 370,000);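 active means inhibition above the plate cutoff, the mean of all test compounds on that plate plus 3 SD, cut at about 35% in these data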;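 further: higher means more dye released from RNA so lower well fluorescence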
rCAG bind conf = r(CAG) RNA repeat binding, confirmation | shares compounds with rCAG binder | TO-PRO-1 dye displacement fluorescence | inhibition, % at 3 µM | actives 70% (n = 4,300);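 active means inhibition above a per-plate cutoff, the mean inhibition of sample wells plus 3 SD, cut at about 35% in these data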;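 further: loss of TO-PRO-1 fluorescence as compound displaces dye from 1x1 AA loop RNA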
dCAG dye counter = counter-screen for rCAG RNA binders: DNA CAG dye complex inhibitors; shares compounds with rCAG binder; inhibition, % at 3 µM; AID 652068; d(CAG) DNA oligo TO-PRO-1 dye displacement, fluorescence; actives 94% (n = 4,300);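 active means inhibition above its plate's cutoff, the mean test-well inhibition plus 3 SD, cut at about 4.8% in these data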;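 further: hits displace the dye from DNA and so lower well fluorescence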
DNA CAG DR = counter-screen for rCAG binders: inhibitors of DNA CAG TO-PRO-1 complex. AID 686960. DNA CAG/GTC duplex TO-PRO-1 dye displacement fluorescence. IC50, µM. actives 20% (n = 250). shares compounds with rCAG binder; in the data active means IC50 below about 10 µM
A number is an active result.

Screening O=C(NCc1ccco1)C1CCCN(S(=O)(=O)c2ccccc2[N+](=O)[O-])C1 (stereo unspecified) returned UHRF1 binding inactive, LEDGF integ inh inactive, MBD2 DNA inh inactive and rCAG binder inactive.
CCCCCCCCN1C(=O)N2Cc3cc(OC)ccc3C2CS1(=O)=O (stereo unspecified) was read as UHRF1 binding inactive, LEDGF integ inh inactive, MBD2 DNA inh inactive and rCAG binder inactive.
Fc1cccc(Cc2c(-c3cccc(Br)c3)nc3ccc(Cl)cn23)c1 was read as UHRF1 binding inactive, CSN inh inactive, LEDGF integ inh inactive, MBD2 DNA inh inactive, rCAG binder 46, rCAG bind conf inactive and dCAG dye counter 5.9.
Screening Cc1noc(C)c1S(=O)(=O)NC(=O)C1(C)CCN1C(=O)c1ccccc1CCc1ccccc1 (stereo unspecified) returned UHRF1 binding inactive, CSN inh inactive, LEDGF integ inh inactive, MBD2 DNA inh inactive and rCAG binder inactive.
Screening Cc1c(/C=C2\SC(=Nc3cccc(C(=O)O)c3)NC2=O)c2ccccc2n1C returned UHRF1 binding inactive, CSN inh inactive, ATG4B inh inactive, LEDGF integ inh inactive, MBD2 DNA inh inactive, rCAG binder 45, rCAG bind conf 40 and dCAG dye counter 15.
Screening C[C@H]1[C@H](c2ccccc2)OC(O)([C@H](Cc2ccccc2)NC(=O)OC(C)(C)C)CN1C (stereo partly specified) returned UHRF1 binding inactive, LEDGF integ inh inactive and MBD2 DNA inh inactive.
Cc1cccc(C)c1-n1c(SCC(=O)Nc2ccc(C(=O)O)cc2)nnc1-c1cccc(S(=O)(=O)N(C)C)c1 was read as UHRF1 binding inactive, CSN inh inactive, ATG4B inh inactive, LEDGF integ inh inactive, MBD2 DNA inh inactive, rCAG binder 38, rCAG bind conf inactive and dCAG dye counter inactive.
`Cc1ccccc1CN1CCCCC(NC(=O)Nc2cccc(F)c2)C1=O` (stereo unspecified) gave UHRF1 binding inactive, LEDGF integ inh inactive, MBD2 DNA inh inactive and rCAG binder inactive.
Screening O=C(CSc1nc2ccccc2c(=O)[nH]1)NC1CCCCC1 returned UHRF1 binding inactive, LEDGF integ inh inactive and MBD2 DNA inh inactive.
Screening Cc1ccccc1N/N=C/c1sc(=O)n(Cc2cccc(C(=O)O)c2)c1Cl returned UHRF1 binding inactive, CSN inh inactive, ATG4B inh inactive, LEDGF integ inh inactive, MBD2 DNA inh inactive, rCAG binder 69, rCAG bind conf 78 and dCAG dye counter 40.
For Cc1nc2ccc(NC(=O)c3ccc(F)cc3Cl)cc2c(=O)[nH]1 the results were UHRF1 binding inactive, LEDGF integ inh inactive, MBD2 DNA inh inactive and rCAG binder inactive.
Screening CCOC(=O)C1=C(CC)Nc2ccccc2N/C1=N\S(=O)(=O)c1ccc2ccccc2c1 returned UHRF1 binding inactive, CSN inh inactive, ATG4B inh inactive, LEDGF integ inh inactive, MBD2 DNA inh inactive, rCAG binder 36, rCAG bind conf 41 and dCAG dye counter 12.
`CCCC/C=C1/[C@@H](c2ccc(Cl)cc2)N(Cc2ccc3c(c2)OCO3)C2=N[C@@H](c3ccccc3)CC(=O)N21` gave UHRF1 binding inactive, LEDGF integ inh inactive, MBD2 DNA inh inactive and rCAG binder inactive.
CCn1c(SCC(=O)Nc2ccc3c(c2)c2ccccc2n3CC)nnc1-c1ccco1 was read as UHRF1 binding inactive, CSN inh inactive, ATG4B inh inactive, LEDGF integ inh inactive, MBD2 DNA inh inactive, rCAG binder 35.2, rCAG bind conf inactive and dCAG dye counter 12.9.
Screening CCc1nnc(NS(=O)(=O)c2ccc(NC(=O)c3cc(Cl)ccc3OC)cc2)s1 returned UHRF1 binding inactive, CSN inh inactive, ATG4B inh inactive, LEDGF integ inh inactive, MBD2 DNA inh inactive, rCAG binder 75.3, rCAG bind conf 71.1, dCAG dye counter 33.1 and DNA CAG DR inactive.
Screening O=[N+]([O-])c1ccccc1S(=O)(=O)Nc1ccc(-c2ccc(N3CCCC3)nn2)cc1 returned UHRF1 binding inactive, CSN inh inactive, ATG4B inh inactive, LEDGF integ inh inactive, MBD2 DNA inh inactive, rCAG binder 37.0, rCAG bind conf 38.3 and dCAG dye counter 15.9.
For CC(=O)Oc1ccc(C(=O)Nc2cccc(C(=O)Nc3ccccc3C(=O)O)c2)cc1 the results were UHRF1 binding inactive, CSN inh inactive, ATG4B inh inactive, LEDGF integ inh inactive, MBD2 DNA inh inactive, rCAG binder 50, rCAG bind conf 44 and dCAG dye counter 12.
Screening C[C@@H]1CN([C@@H](C)CO)C(=O)c2cc(Br)cnc2O[C@H]1CN(C)C(=O)CCN1CCCCC1 returned UHRF1 binding inactive, CSN inh inactive, LEDGF integ inh inactive, MBD2 DNA inh inactive and rCAG binder inactive.
For O=C(CSc1nnc(-c2ccccn2)n1-c1ccccc1)Nc1ccc(OCc2ccccc2)cc1 the results were UHRF1 binding inactive, LEDGF integ inh inactive, MBD2 DNA inh inactive and rCAG binder inactive.
Screening Oc1ccccc1C=NNC(=S)NC1CC2C=CC1C2 (stereo unspecified) returned UHRF1 binding inactive, CSN inh inactive, LEDGF integ inh inactive, MBD2 DNA inh inactive and rCAG binder inactive.
For COc1cc(/C=C2\SC(=O)N(c3ccccc3Cl)C2=O)cc([N+](=O)[O-])c1O the results were UHRF1 binding inactive, CSN inh inactive, ATG4B inh inactive, LEDGF integ inh inactive, MBD2 DNA inh inactive, rCAG binder 55.4, rCAG bind conf 57.7 and dCAG dye counter 18.2.
Screening Cc1[nH]n(-c2ccccc2)c(=O)c1C(C[N+](=O)[O-])c1ccccc1Cl (stereo unspecified) returned UHRF1 binding inactive, CSN inh inactive, ATG4B inh inactive, LEDGF integ inh inactive, MBD2 DNA inh inactive and rCAG binder inactive.
Screening O=C(OCC#CCSc1nnc(-c2cccc3ccccc23)o1)c1sccc1Cl returned UHRF1 binding inactive, LEDGF integ inh inactive and MBD2 DNA inh inactive.
`Cc1ccccc1-c1ccc2c(c1)O[C@H](CN(C)C(=O)C1CC1)[C@@H](C)CN([C@@H](C)CO)S2(=O)=O` gave UHRF1 binding inactive, CSN inh inactive, LEDGF integ inh inactive, MBD2 DNA inh inactive and rCAG binder inactive.

Screening data (PubChem BioAssay)
